Data reported in ChEMBL document CHEMBL1157912, “Impact of nature and length of linker incorporated in agonists on toll-like receptor 9-mediated immune responses” (J Med Chem, 2010).
The source made the active and inactive calls. The rule behind the calls is not given here.

Legend:
[1] = tested on: Mus musculus; test: Immunostimulatory activity in C57BL/6 mouse assessed as increase in serum IL12 level at 1 mg/kg, sc after 2 hrs by ELISA; format: functional, organism-based; design: dose 1 mg/kg
Summary of the method: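 Female C57BL/6 mice (n=3) received a single subcutaneous agonist dose of 1 mg/kg. Blood was taken by retro-orbital bleeding 2 h later, and serum IL-12 was measured by sandwich ELISA. Values are the mean of three mice ± SD.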

[2] = target: T1, Toll-like receptor 9 (Mus musculus) (UniProt Q9EQU3); test: Activation of mouse TLR9 expressed in HEK293 cells assessed as induction of NF-kappaB activity at 1 to 10 ug/ml after 18 hrs by SEAP assay; format: cell-based
T1 sequence (whole entry): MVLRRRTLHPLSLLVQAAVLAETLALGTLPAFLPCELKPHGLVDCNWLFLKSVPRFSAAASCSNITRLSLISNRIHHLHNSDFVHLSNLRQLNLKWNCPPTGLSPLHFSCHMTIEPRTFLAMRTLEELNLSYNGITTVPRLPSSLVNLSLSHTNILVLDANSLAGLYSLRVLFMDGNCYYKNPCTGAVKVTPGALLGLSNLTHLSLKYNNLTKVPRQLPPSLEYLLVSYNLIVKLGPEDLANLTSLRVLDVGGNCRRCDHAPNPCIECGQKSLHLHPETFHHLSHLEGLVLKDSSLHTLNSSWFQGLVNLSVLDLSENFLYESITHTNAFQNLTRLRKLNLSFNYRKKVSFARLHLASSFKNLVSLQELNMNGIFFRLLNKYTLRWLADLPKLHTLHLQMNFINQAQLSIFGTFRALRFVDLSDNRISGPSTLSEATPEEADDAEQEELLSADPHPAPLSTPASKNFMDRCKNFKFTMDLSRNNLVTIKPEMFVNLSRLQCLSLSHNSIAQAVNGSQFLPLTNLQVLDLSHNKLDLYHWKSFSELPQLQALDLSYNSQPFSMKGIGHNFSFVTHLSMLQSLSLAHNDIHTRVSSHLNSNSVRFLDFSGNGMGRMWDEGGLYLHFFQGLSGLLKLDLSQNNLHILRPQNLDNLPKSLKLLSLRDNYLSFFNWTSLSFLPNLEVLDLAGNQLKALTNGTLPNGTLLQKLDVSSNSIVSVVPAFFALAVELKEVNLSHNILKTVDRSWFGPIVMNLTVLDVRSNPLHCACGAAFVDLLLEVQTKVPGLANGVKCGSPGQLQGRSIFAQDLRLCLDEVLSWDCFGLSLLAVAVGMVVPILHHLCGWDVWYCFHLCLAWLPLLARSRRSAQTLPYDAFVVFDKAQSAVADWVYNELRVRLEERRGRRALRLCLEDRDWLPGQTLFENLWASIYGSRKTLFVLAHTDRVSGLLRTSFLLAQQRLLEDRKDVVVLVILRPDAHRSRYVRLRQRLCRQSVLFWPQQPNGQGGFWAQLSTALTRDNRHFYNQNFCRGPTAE
Summary of the method: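 HEK293 cells stably expressing mouse TLR9 were grown in DMEM with 10% heat-inactivated FBS. At 80% confluence they were transiently transfected with a SEAP reporter plasmid (100 ng/well, lipofectamine) for 6 h. Medium was then replaced and agonists were added for 18 h. Supernatant SEAP was read with QuantiBlue substrate at 620-645 nm. Results are expressed as fold NF-κB activity over PBS control.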

[3] = target: T2, Toll-like receptor 9 (Homo sapiens) (UniProt Q9NR96); test: Induction of TLR9-mediated immune stimulation in human PBMC assessed as IL2R production at 2 ug/ml after 24 hrs by luminex multiplex assay (RVb = 0.02 +/- 0.01 ng/ml)
T2 sequence (whole entry): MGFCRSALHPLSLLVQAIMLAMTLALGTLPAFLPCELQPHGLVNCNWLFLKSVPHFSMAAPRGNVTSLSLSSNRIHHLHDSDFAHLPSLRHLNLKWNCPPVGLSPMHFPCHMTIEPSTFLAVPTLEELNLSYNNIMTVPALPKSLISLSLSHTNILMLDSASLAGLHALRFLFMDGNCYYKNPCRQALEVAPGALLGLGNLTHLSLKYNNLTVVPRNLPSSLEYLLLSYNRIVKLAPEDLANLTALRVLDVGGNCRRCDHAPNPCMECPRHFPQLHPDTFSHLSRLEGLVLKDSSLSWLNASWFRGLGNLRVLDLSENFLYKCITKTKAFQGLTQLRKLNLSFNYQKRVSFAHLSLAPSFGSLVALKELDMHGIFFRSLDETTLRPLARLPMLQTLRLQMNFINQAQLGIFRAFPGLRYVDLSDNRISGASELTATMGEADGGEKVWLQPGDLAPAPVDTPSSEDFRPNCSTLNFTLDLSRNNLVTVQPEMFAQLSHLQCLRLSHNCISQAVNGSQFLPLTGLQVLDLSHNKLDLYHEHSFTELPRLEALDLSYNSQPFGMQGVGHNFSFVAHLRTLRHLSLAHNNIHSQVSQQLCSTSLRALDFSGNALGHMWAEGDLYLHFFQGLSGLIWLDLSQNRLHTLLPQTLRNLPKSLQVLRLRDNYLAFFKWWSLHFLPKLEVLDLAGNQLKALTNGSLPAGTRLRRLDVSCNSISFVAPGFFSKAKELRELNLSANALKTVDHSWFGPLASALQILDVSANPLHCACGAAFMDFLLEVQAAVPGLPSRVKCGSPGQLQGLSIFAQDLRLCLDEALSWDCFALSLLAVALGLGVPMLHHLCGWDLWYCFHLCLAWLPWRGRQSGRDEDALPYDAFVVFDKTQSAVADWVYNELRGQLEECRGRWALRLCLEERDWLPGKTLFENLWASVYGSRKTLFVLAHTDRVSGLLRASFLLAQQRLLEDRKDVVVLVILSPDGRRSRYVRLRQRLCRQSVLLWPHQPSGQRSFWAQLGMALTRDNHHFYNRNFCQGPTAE

[4] = target: T2, Toll-like receptor 9 (Homo sapiens); test: Induction of TLR9-mediated human B cell proliferation assessed as [3H]thymidine uptake at 2 to 10 ug/ml after 56 hrs by scintillation counting; format: cell-based
Summary of the method: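 B cells were purified from human PBMCs (healthy volunteers), about 1 × 10⁵ cells, and stimulated with various agonist concentrations for 56 h. Cells were then pulsed with 0.75 μCi [³H]-thymidine and harvested 16 h later. Incorporation was counted by scintillation and reported as cpm.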

[5] = target: T2, Toll-like receptor 9 (Homo sapiens); test: Induction of TLR9-mediated immune stimulation in human PBMC assessed as IL12 production at 2 ug/ml after 24 hrs by luminex multiplex assay (RVb = 0.00 ng/ml)
[6] = target: T2, Toll-like receptor 9 (Homo sapiens); test: Induction of TLR9-mediated immune stimulation in human PBMC assessed as IL1Ralpha production at 2 ug/ml after 24 hrs by luminex multiplex assay (RVb = 0.12 +/- 0.03 ng/ml)

| Activity [2] | Activity [3] [ng/mL] | Activity [4] | Activity [5] [ng/mL] | Activity [6] [ng/mL] | SMILES | Activity [1] |
| --- | --- | --- | --- | --- | --- | --- |
| Active | 0.06 | Active | 0.03 | 5.47 | Cc1cn([C@H]2C[C@H](OCC(O)COP(=O)(S)O[C@H]3C[C@H](n4cc(C)c(=O)[nH]c4=O)O[C@@H]3COP(=O)(S)O[C@H]3[C@@H](O)[C@H](n4ccc(N)nc4=O)O[C@@H]3COP(=O)(S)O[C@H]3[C@@H](O)[C@H](n4cnc5c(N)ncnc54)O[C@@H]3COP(=O)(S)O[C@H]3[C@@H](O)[C@H](n4cnc5c(N)ncnc54)O[C@@H]3COP(=O)(S)O[C@H]3[C@@H](O)[C@H](n4ccc(N)nc4=O)O[C@@H]3COP(=O)(S)O[C@H]3[C@@H](O)[C@H](n4ccc(N)nc4=O)O[C@@H]3COP(=O)(S)O[C@H]3[C@@H](O)[C@H](n4cnc5c(N)ncnc54)O[C@@H]3COP(=O)(S)O[C@H]3[C@@H](O)[C@H](n4ccc(N)nc4=O)O[C@@H]3COP(=O)(S)O[C@H]3[C@@H](O)[C@H](n4cnc5c(N)ncnc54)O[C@@H]3COP(=O)(S)O[C@H]3[C@@H](O)[C@H](n4ccc(N)nc4=O)O[C@@H]3COP(=O)(S)O[C@H]3[C@@H](O)[C@H](n4cnc5c(N)ncnc54)O[C@@H]3CO)[C@@H](COP(=O)(S)O[C@H]3[C@@H](O)[C@H](n4ccc(N)nc4=O)O[C@@H]3COP(=O)(S)O[C@H]3[C@@H](O)[C@H](n4cnc5c(N)ncnc54)O[C@@H]3COP(=O)(S)O[C@H]3[C@@H](O)[C@H](n4cnc5c(N)ncnc54)O[C@@H]3COP(=O)(S)O[C@H]3[C@@H](O)[C@H](n4ccc(N)nc4=O)O[C@@H]3COP(=O)(S)O[C@H]3[C@@H](O)[C@H](n4ccc(N)nc4=O)O[C@@H]3COP(=O)(S)O[C@H]3[C@@H](O)[C@H](n4cnc5c(N)ncnc54)O[C@@H]3COP(=O)(S)O[C@H]3[C@@H](O)[C@H](n4ccc(N)nc4=O)O[C@@H]3COP(=O)(S)O[C@H]3[C@@H](O)[C@H](n4cnc5c(N)ncnc54)O[C@@H]3COP(=O)(S)O[C@H]3[C@@H](O)[C@H](n4ccc(N)nc4=O)O[C@@H]3COP(=O)(S)O[C@H]3[C@@H](O)[C@H](n4cnc5c(N)ncnc54)O[C@@H]3CO)O2)c(=O)[nH]c1=O (stereo not given in full) | Active |
| – | 0.04 | – | 0.11 | 9.05 | Cc1cn([C@H]2C[C@H](OCCOCCOCCOCCOP(=O)(S)O[C@H]3C[C@H](n4cc(C)c(=O)[nH]c4=O)O[C@@H]3COP(=O)(S)O[C@H]3[C@@H](O)[C@H](n4ccc(N)nc4=O)O[C@@H]3COP(=O)(S)O[C@H]3C[C@H](n4cc(C)c(=O)[nH]c4=O)O[C@@H]3COP(=O)(S)O[C@H]3C[C@H](n4cc(C)c(=O)[nH]c4=O)O[C@@H]3COP(=O)(S)O[C@H]3C[C@H](n4ccc5c(=O)[nH]c(N)nc54)O[C@@H]3COP(=O)(S)O[C@H]3[C@@H](O)[C@H](n4ccc(N)nc4=O)O[C@@H]3COP(=O)(S)O[C@H]3C[C@H](n4cc(C)c(=O)[nH]c4=O)O[C@@H]3COP(=O)(S)O[C@H]3[C@@H](O)[C@H](n4cnc5c(=O)[nH]c(N)nc54)O[C@@H]3COP(=O)(S)O[C@H]3C[C@H](n4cc(C)c(=O)[nH]c4=O)O[C@@H]3COP(=O)(S)O[C@H]3[C@@H](O)[C@H](n4ccc(N)nc4=O)O[C@@H]3COP(=O)(S)O[C@H]3C[C@H](n4cc(C)c(=O)[nH]c4=O)O[C@@H]3CO)[C@@H](COP(=O)(S)O[C@H]3[C@@H](O)[C@H](n4ccc(N)nc4=O)O[C@@H]3COP(=O)(S)O[C@H]3C[C@H](n4cc(C)c(=O)[nH]c4=O)O[C@@H]3COP(=O)(S)O[C@H]3C[C@H](n4cc(C)c(=O)[nH]c4=O)O[C@@H]3COP(=O)(S)O[C@H]3C[C@H](n4ccc5c(=O)[nH]c(N)nc54)O[C@@H]3COP(=O)(S)O[C@H]3[C@@H](O)[C@H](n4ccc(N)nc4=O)O[C@@H]3COP(=O)(S)O[C@H]3C[C@H](n4cc(C)c(=O)[nH]c4=O)O[C@@H]3COP(=O)(S)O[C@H]3[C@@H](O)[C@H](n4cnc5c(=O)[nH]c(N)nc54)O[C@@H]3COP(=O)(S)O[C@H]3C[C@H](n4cc(C)c(=O)[nH]c4=O)O[C@@H]3COP(=O)(S)O[C@H]3[C@@H](O)[C@H](n4ccc(N)nc4=O)O[C@@H]3COP(=O)(S)O[C@H]3C[C@H](n4cc(C)c(=O)[nH]c4=O)O[C@@H]3CO)O2)c(=O)[nH]c1=O (stereo not given in full) | Active |
